Key:
[1] = target: T1, Prostaglandin E2 receptor EP4 subtype (Homo sapiens, UniProt P35408); experiment: Antagonist activity at human EP4 receptor expressed in HEK293 cells assessed as inhibition of PGE2-induced cAMP level by HTS assay; type: functional, cell-based; conditions: for Kb: read-out: pA2 (converted)
[2] = target: T1, Prostaglandin E2 receptor EP4 subtype; experiment: Displacement of [3H]PGE from human EP4 receptor expressed in HEK293 cell membranes
How it was run: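 Membrane binding assay using [3H]PGE2 with membranes from HEK-293 cells expressing human EP4. The value is expressed as Ki.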

[3] = Apparent permeability from apical to basolateral side in human Caco2 cells; type: ADME, cell-based; conditions: Caco-2
How it was run: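 Caco-2 monolayer permeability (Papp, apical to basolateral) was measured under constant pH, with the apical side at pH 6.5 and the basolateral side at pH 7.4.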

[4] = target: T2, Prostaglandin E2 receptor EP1 subtype (Homo sapiens, UniProt P34995); experiment: Antagonist activity at human EP1 receptor
T2 sequence (P34995 whole entry): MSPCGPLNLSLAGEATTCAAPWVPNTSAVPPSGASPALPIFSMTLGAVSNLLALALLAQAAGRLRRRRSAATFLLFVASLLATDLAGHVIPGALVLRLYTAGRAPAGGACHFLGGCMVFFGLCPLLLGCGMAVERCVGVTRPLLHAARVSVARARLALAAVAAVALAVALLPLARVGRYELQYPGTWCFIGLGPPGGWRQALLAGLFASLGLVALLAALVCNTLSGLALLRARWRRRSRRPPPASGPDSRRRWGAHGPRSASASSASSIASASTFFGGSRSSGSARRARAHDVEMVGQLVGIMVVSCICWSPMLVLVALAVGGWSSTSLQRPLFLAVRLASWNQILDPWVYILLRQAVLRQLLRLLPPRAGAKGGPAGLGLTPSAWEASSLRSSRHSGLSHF

[5] = target: Prostaglandin E2 receptor EP2 subtype (Homo sapiens, UniProt P43116); experiment: Antagonist activity at human EP2 receptor
Prostaglandin E2 receptor EP2 subtype, sequence (P43116 whole entry): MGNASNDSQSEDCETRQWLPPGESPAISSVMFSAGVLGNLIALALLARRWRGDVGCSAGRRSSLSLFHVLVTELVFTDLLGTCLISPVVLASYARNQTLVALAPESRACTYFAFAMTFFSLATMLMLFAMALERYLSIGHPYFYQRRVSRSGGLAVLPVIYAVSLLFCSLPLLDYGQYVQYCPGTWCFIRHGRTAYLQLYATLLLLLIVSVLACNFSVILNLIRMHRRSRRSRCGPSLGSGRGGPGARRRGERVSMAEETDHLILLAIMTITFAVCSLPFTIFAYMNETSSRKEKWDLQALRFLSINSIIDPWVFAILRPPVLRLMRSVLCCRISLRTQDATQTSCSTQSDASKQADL

[6] = target: T3, Prostaglandin E2 receptor EP3 subtype (Homo sapiens, UniProt P43115); experiment: Antagonist activity at human EP3 receptor
T3 sequence (P43115 whole entry): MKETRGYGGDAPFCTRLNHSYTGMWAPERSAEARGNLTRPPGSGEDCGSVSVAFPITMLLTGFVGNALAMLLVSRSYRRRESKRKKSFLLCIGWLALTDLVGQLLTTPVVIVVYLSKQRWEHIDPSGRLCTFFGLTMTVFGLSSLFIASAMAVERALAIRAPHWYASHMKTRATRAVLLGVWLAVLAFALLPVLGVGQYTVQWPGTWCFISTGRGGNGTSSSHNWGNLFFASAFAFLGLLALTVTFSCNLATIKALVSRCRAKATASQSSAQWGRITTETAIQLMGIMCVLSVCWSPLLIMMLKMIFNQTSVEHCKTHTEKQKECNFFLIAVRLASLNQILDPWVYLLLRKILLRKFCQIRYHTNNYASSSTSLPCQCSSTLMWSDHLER

[7] = Half life in human liver microsomes; type: ADME, microsome
[8] = tested on: Rattus norvegicus; experiment: Analgesic activity in po dosed rat assessed as inhibition of carrageenan-induced mechanical hyperalgesia measured at 1 hr post dose; type: functional; conditions: read-out: MED
How it was run: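 Rats dosed orally. Mechanical hyperalgesia was induced with carrageenan and assessed 1 h post dose. The value is the minimum effective dose (MED, mg/kg PO).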

[9] = Apparent permeability from basolateral to apical side in human Caco2 cells; type: ADME, cell-based; conditions: Caco-2
How it was run: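 Caco-2 permeability was measured basolateral to apical under the same pH conditions as the apical-to-basolateral direction (apical 6.5, basolateral 7.4). Efflux ratio was derived from the two directions.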

[10] = Efflux ratio of apparent permeability in human Caco2 cells; type: ADME, cell-based; conditions: Caco-2
How it was run: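 Caco-2 human colon carcinoma monolayers. Permeability measured in both directions (apical to basolateral and basolateral to apical) under constant pH: apical pH 6.5, basolateral pH 7.4. Efflux ratio taken as Papp B→A divided by Papp A→B.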

[11] = Genotoxicity in CHL cells after 72 hrs using acridine orange stain by fluorescence microscopic based micronucleus test; type: toxicity, cell-based, Cricetulus griseus; conditions: chinese hamster

T1 sequence (P35408 whole entry): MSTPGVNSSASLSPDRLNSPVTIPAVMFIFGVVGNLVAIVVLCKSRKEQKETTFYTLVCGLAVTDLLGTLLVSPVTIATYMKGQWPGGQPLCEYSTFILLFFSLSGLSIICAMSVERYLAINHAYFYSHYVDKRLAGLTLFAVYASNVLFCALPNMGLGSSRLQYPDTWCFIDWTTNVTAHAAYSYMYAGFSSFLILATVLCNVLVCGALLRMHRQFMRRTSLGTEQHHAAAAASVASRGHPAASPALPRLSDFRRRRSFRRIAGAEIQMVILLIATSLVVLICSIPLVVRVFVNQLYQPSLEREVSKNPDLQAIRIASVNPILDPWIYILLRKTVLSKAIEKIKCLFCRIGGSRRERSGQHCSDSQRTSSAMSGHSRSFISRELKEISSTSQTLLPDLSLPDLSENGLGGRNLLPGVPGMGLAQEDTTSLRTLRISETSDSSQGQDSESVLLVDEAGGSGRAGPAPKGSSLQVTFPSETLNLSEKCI

Structure (SMILES)	IC50 [1] [nM]	IC50 [2] [nM]	Papp A→B [3] [×10⁻⁶ cm/s]	IC50 [4] [nM]	IC50 [5] [nM]	IC50 [6] [nM]	other results
O=C(NCc1ccc(C(=O)NS(=O)(=O)c2cccc(Cl)c2)cc1)c1cccc(OCc2nc3cc(F)ccc3s2)c1	302	–	–	–	–	–	–
CSc1cccc(Oc2ncc(Cl)cc2C(=O)N[C@@H](C)c2ccc(C(=O)O)cc2)c1	400	–	–	–	–	–	–
Cc1cnc(Oc2ccc(F)cc2)c(C(=O)NCc2ccc(C(=O)O)cc2)c1	2940	–	–	–	–	–	–
O=C(O)c1ccc(CNC(=O)c2cc(F)ccc2Oc2ccc(F)cc2)cc1	317	124	36.3	> 20000	236	> 20000	–
CCC(NC(=O)c1cc(F)cnc1Oc1ccc(F)cc1)c1ccc(C(=O)O)cc1 (racemic)	–	181	20.1	–	–	–	–
C[C@H](NC(=O)c1cc(Cl)cnc1Oc1cccc(OC(F)(F)F)c1)c1ccc(C(=O)O)cc1	1790	–	–	–	–	–	–
O=C(O)c1ccc(CNC(=O)c2cc(Cl)cnc2Oc2ccc(F)cc2)cc1	254	37.9	20.1	> 20000	1290	> 20000	–

The next lines start with results.

IC50 [1] [nM]	IC50 [2] [nM]	Papp A→B [3] [×10⁻⁶ cm/s]	IC50 [4] [nM]	IC50 [5] [nM]	IC50 [6] [nM]	Structure (SMILES)	other results
60.4	–	–	–	–	–	C[C@H](NC(=O)c1cc(Cl)cnc1Oc1cccc(C(F)(F)F)c1)c1ccc(C(=O)O)cc1	–
25.9	9.68	30.3	> 20000	4360	> 20000	C[C@H](NC(=O)c1cc(Cl)cnc1Oc1ccc(F)cc1)c1ccc(C(=O)O)cc1	Kb [1]: 2.45 nM; half-life [7]: > 2 h; minimal effective dose [8]: 10 mg/kg
61.4	–	–	–	–	–	C[C@H](NC(=O)c1cc(Cl)cnc1Oc1ccccc1F)c1ccc(C(=O)O)cc1	–
94.3	–	–	–	–	–	C[C@H](NC(=O)c1cc(Cl)cnc1Oc1ccc(Cl)cc1)c1ccc(C(=O)O)cc1	–
137	–	–	–	–	–	C[C@H](NC(=O)c1cc(Cl)cnc1Oc1cncc(Cl)c1)c1ccc(C(=O)O)cc1	–
143	28.7	30.2	–	–	–	C[C@H](NC(=O)c1cc(F)cnc1Oc1ccc(F)cc1)c1ccc(C(=O)O)cc1	–
30.6	8.76	41.9	> 20000	1620	> 20000	C[C@H](NC(=O)c1cc(Cl)ccc1Oc1cccc(F)c1)c1ccc(C(=O)O)cc1	Kb [1]: 1.26 nM; half-life [7]: > 2 h; minimal effective dose [8]: 10 mg/kg
36.2	13.4	0.644	> 20000	3320	> 20000	C[C@H](NC(=O)c1cc(Cl)cnc1Oc1cccc(C#N)c1)c1ccc(C(=O)O)cc1	half-life [7]: > 2 h; Papp B→A [9]: 25.8 ×10⁻⁶ cm/s; efflux ratio [10]: 40; Activity [11]: Toxic
< 50	–	–	–	–	–	C[C@H](NC(=O)c1cc(Cl)cnc1Oc1ccc(F)c(F)c1)c1ccc(C(=O)O)cc1	–
